In PMC12780242 (Scientific Reports, 2025):
Read-outs that look alike come from different tables or passages of the source.

How the values were obtained:
[1] = test system: patients with unresectable advanced or recurrent gastric cancer (AGC); assay: Dose-finding cohort; assay type: in vivo, human; details: in combination with CapeOX
How it was run: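 Open-label multicenter phase I with standard 3 + 3 escalation. Pevonedistat dose levels were 20, 15 and 10 mg/m2. There was a single-agent lead-in dose on day 1, then a 7-day interval. Each 3-week cycle gave oxaliplatin 130 mg/m2 on day 1, oral capecitabine 1000 mg/m2/day twice daily about 12 h apart for 14 days, and pevonedistat on days 1, 3 and 5. The DLT window ran from the first lead-in dose to day 35 or the start of cycle 2, whichever came first. The RD also weighed adverse events in later cycles.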

[2] = test system: CDT1; assay: CDT1 immunohistochemistry in endoscopic tumor biopsies; assay type: in vivo, human
How it was run: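 Endoscopic tumor biopsies from gastric cancer patients, taken at screening and on day 2 after a single lead-in dose of pevonedistat given alone on day 1. Formalin-fixed paraffin-embedded sections stained by immunohistochemistry with a monoclonal anti-CDT1 antibody. Read-out is CDT1-positive cells.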

[3] = Phase II trials for other cancers; cited from earlier work
[4] = test system: gastric cancer cells; details: preclinical studies; cited from earlier work
[5] = test system: AGC; details: cited from earlier work
[6] = third-line or later treatment of AGC
[7] = after failure of ≥ 2 chemotherapy regimens, pivotal Phase III trials

Compound	Maximum tolerated dose of pevonedistat [1] [mg/m^2]	Recommended dose (RD) of pevonedistat ([1]; days 1, 3, 5 of a 3-week cycle) [mg/m^2]	Cullin–RING ligase substrates NRF2 and CDT1 in post-treatment tumor biopsies ([2]; in vivo)	Pevonedistat-NEDD8 adduct in post-treatment tumor biopsies ([2]; in vivo)	Patients with increased CDT1 expression ([2]; post-treatment tumor biopsy) [%]	RD of pevonedistat combined with chemotherapy [3]	Growth of gastric cancer cells [4]	Patients experiencing disease progression as their best response [5, 6]	Response rates [5, 6]	Response rates [5, 7] [%]
NS(=O)(=O)OC[C@@H]1C[C@@H](n2ccc3c(N[C@H]4CCc5ccccc54)ncnc32)C[C@@H]1O [Pevonedistat]	15	15	increase	presence	75	20–25 mg/m^2	significantly suppresses the growth			
CCc1c2c(nc3ccc(OC(=O)N4CCC(N5CCCCC5)CC4)cc13)-c1cc3c(c(=O)n1C2)COC(=O)[C@]3(O)CC [irinotecan]								more than 50%	around 10%	
Nivolumab								more than 50%	around 10%	≤ 10
trifluridine/tipiracil								more than 50%	around 10%	≤ 10
